Hits are enriched below; roughly 3.8% of the tested compounds scored in any of these assays.
V-ATPase pH – yeast V-ATPase proton transport regulation by pHLuorin | S. cerevisiae, pHLuorin cytosolic pH fluorescence | response, % at 10 µM | 350,000 tested, 0.37% active | AID 504577; in the data active = response mostly above about 7.3%, no sharp cut-off; inactive = mostly below about 5.4%; note: actives read high
Granule exo inh – blocks lytic granule exocytosis | TALL-104 LAMP-1 surface exposure, flow cytometry; cells stimulated with thapsigargin and PMA | inhibition, % at 10 µM | 360,000 tested, 0.66% active | AID 651702;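 active = inhibition above about 55%, limit read from the data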
rCAG RNA binder – molecules binding r(CAG) RNA repeats | r(CAG) RNA repeat, TO-PRO-1 dye displacement fluorescence | inhibition, % at 3 µM | 370,000 tested, 1.3% active;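 active = inhibition above the plate cutoff, the mean of all test compounds on that plate plus 3 SD, cut at about 35% in these data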;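 note: 0% = DMSO alone and 100% = 100 µM mitoxantrone as full dye displacement; higher means more dye released from RNA so lower well fluorescence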
B2AR ag – agonists of human beta-2 adrenergic receptor inducing internalization; P07550; Am2.2-beta2AR cells, FAP receptor internalization, flow cytometry; response, % (test concentration not listed); 340,000 tested, 0.43% active;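 active = response above a set limit, near 3 SD of response in nonfluorescent compounds, cut at about 42% in these data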
Target sequence (P07550 whole entry, looked up): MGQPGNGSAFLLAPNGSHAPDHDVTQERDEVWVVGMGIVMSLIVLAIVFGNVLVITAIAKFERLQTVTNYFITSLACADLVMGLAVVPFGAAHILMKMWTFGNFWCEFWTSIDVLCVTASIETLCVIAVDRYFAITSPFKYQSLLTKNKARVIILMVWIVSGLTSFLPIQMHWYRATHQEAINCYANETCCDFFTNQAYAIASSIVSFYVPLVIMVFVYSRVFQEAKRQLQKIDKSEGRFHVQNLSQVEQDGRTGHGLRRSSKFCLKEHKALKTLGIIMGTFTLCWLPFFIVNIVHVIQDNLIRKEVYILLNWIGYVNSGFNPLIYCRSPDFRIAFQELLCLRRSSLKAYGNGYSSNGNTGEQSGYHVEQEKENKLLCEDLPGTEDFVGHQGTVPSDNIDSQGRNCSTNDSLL
T cell modulator – modulates CD8 T cell binding to vesicles; 2C CD8+ T cell-vesicle binding, flow cytometry; stronger effect = lower value; response (vesicle binding), % at 7 µM; 330,000 tested, 0.068% active;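 active = response, share of CD8 T cells binding vesicles, and their 90th percentile fluorescence all below set limits, cut at about 80% in these data, passing the limit was not always enough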;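 note: values below 100% mean blocked vesicle binding to the CD8+ T cells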
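Material: murine 2C transgenic CD8+ T lymphocytes / Also added: QL9-peptide-loaded Drosophila micro-vesicles bearing Ld, ICAM-1 and B7-1 / Schedule: binding step 1.5 h, 37 °C, antibody labelling 20 min, ice / Signal: flow cytometry, PE anti-B7-1 (FL2) versus Alexa647 anti-CD8 (FL8), PFA-fixed / Evaluation: percent CD8+ FL2 mean versus row control / Benchmarks: naked versus QL9-loaded vesicles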
MPTP block – permeability transition pore inhibition. 360,000 tested, 1.4% active. isolated mouse mitochondria, Ca2+ swelling absorbance, 30 min. inhibition, % at 10 µM;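 active = inhibition of 50% or more, scaled per plate between neutral and stimulator controls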;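 note: 0% = DMSO wells given calcium and 100% = 1 mM EGTA wells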
Rh123 counter – mitochondrial membrane potential, counter-screen. shares compounds with MPTP block. isolated mitochondria, Rhodamine 123 fluorescence. inhibition, % at 10 µM. 5,000 tested, 78% active. AID 624504; in the data active = inhibition above about 22%;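 note: 0% = DMSO vehicle and 100% = positive control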
MPTP swell DR – MPTP inhibition, dose response swelling confirmation | shares compounds with MPTP block | isolated mitochondria swelling, absorbance | IC50, µM | 780 tested, 58% active | AID 651561; in the data active = IC50 below about 20 µM
MPTP cs DR – counter-screen for mitochondrial permeability transition pore inhibitors, dose response. shares compounds with MPTP block. isolated mitochondria counterscreen, fluorescence read-out. IC50, µM. 780 tested, 49% active; in the data active = IC50 below about 80 µM
* hit, by the source's call; i = inactive; . = not tested or not shown.

SMILES | V-ATPase pH | Granule exo inh | rCAG RNA binder | B2AR ag | T cell modulator | MPTP block | Rh123 counter | others
CCOC(=O)C1=C(C(=O)OCC)C2N(Cc3ccc(Br)cc3)c3ccccc3[C@@]23C[C@@H](C(=O)OC)N(S(=O)(=O)c2ccc(Br)cc2)C3=N1 (some centres not stated) | . | . | 10.3 | . | . | . | .
NS(=O)(=O)c1ccc(CCNCc2cc(Br)ccc2OCc2ccccc2F)cc1 | 0.7 | 10.7 | 0.6 | 17.0 | 157.8 | 78.3* | 65.6*
Cc1cc(C)cc(N(CC(=O)NC2CCC(C)CC2)S(=O)(=O)c2cccs2)c1 (configuration not stated) | . | . | 3.4 | . | . | . | .
COc1ccc(/C=C2\CC3(OC(=O)C4CCCC4)CCCN2C3)cc1 (configuration not stated) | . | . | 3.8 | . | . | . | .
COc1ccc(NC(=S)Nc2ccc3snnc3c2)cc1 | -3.4 | 4.0 | 10.5 | 4.1 | 217.2 | 73.3* | 78.5*
CN(C)c1ccc(NC(=O)COC(=O)c2ccc3c(c2)OCO3)cc1 | -0.4 | -8.1 | 3.2 | 2.3 | 410.4 | -1.0 | .
NCCCCCCNS(=O)(=O)c1cccc2c(Cl)cccc12 | -3.3 | -1.5 | 19.7 | 26.1 | 213.5 | 108.1* | -7.0 | MPTP swell DR=7.44*;MPTP cs DR=46.5*
CCc1nc(SCc2ccc(OCC(C)C)cc2)n[nH]1 | 1.3 | -7.9 | 0.4 | -7.7 | 352.2 | 86.3* | 66.5*
COc1ccc(NC(=S)Nc2ccc(C)c(Cl)c2)cc1OC | 2.5 | -0.4 | 0.6 | 7.7 | 483.5 | 52.5* | 100.0*
O=C(N/N=C/C1C(c2ccccc2)C1(Cl)Cl)c1cccc(Cl)c1 (configuration not stated) | -2.1 | 9.6 | 6.2 | -4.0 | 293.8 | 75.4* | 79.6*
CCN(CC)S(=O)(=O)c1cc(NC(=O)CNc2cccc(S(=O)(=O)N3CCCC3)c2)ccc1C | -2.2 | 2.7 | . | 18.8 | 116.0 | 53.7* | 95.2*
Cn1c(NC(=O)c2ccccc2)nc(Cc2ccccc2)c1Cc1ccccc1 | . | . | 0.1 | . | . | . | .
COC(=O)C1CN(Cc2ccc(C)cc2)CCS(=O)(=O)N1Cc1cn(Cc2ccccc2)nn1 (configuration not stated) | . | . | -2.5 | . | . | . | .
C=CCc1cccc(/C=C/c2cc(=O)c3ccccc3[nH]2)c1O | -1.8 | -2.8 | 6.5 | -1.4 | 176.8 | 59.8* | 50.2*
O=C(COC(=O)C1CC2C=CC1C2)Nc1cccc(S(=O)(=O)N2CCCCCC2)c1 (configuration not stated) | 10.8 | -6.6 | 1.1 | 3.7 | 235.0 | 65.1* | 70.2*
CCN(CC)S(=O)(=O)c1cccc(NC(=O)COC(=O)c2[nH]c(C)c(C(C)=O)c2C)c1 | . | 4.6 | 11.9 | . | . | 85.7* | 88.2*
CCOC(=O)C1(CCOc2ccccc2)CCN(Cc2cnc(SC)nc2)CC1 | 4.3 | 1.2 | -9.6 | -10.2 | 193.2 | 1.4 | .
Cc1ccccc1OCCSCc1nc2ccccc2[nH]1 | -0.7 | -2.1 | -3.4 | -8.4 | 207.2 | 78.9* | 67.2*
Cc1cc(C(=O)CSc2nnc(-c3ccccc3F)o2)c(C)n1Cc1cccs1 | -4.2 | -4.0 | 9.2 | 4.9 | 255.5 | 53.9* | 29.1*
Cc1nn(CCc2nn[nH]n2)c2nc(-c3ccc(C4CCCCC4)cc3)cc(C(F)(F)F)c12 | 2.5 | 0.0 | 28.1 | 23.1 | 281.7 | 59.1* | 25.6*
CC(C)N1C(=O)S/C(=C/c2ccc(Sc3nc4ccccc4[nH]3)o2)C1=O | -4.8 | 4.6 | 4.5 | -18.0 | 261.8 | 100.2* | 88.0*
C[C@H]1COC2=C1C(=O)C(=O)c1c2ccc2c1CCCC2(C)C | -5.1 | -0.8 | . | 16.5 | 455.3 | 0.4 | .
C[C@@H]1COc2cc(N3CCSCC3)ccc2S(=O)(=O)N1C | . | . | 0.9 | . | . | . | .
CCOc1ccc(Br)cc1/C(C)=N\NC1=NCCN1 | 1.6 | 3.3 | 3.4 | -2.2 | 279.7 | 107.6* | 66.9*
COc1cc(/C=N/NC(=O)C2c3ccccc3Oc3ccccc32)ccc1O | 8.2 | -4.6 | 17.3 | -2.7 | 434.0 | 83.4* | -18.6 | MPTP swell DR=15.8*;MPTP cs DR=>80
SMILES | V-ATPase pH | Granule exo inh | rCAG RNA binder | B2AR ag | T cell modulator | MPTP block | Rh123 counter | others
CN(/N=C/c1cc([N+](=O)[O-])ccc1O)c1ccccc1 | -1.6 | -2.8 | 5.9 | 1.8 | 397.3 | 57.0* | 66.0*
COC(=O)C[C@H]1CC[C@@H]2[C@H](COc3ccc(NC(=O)C(C)C)cc3C(=O)N2C)O1 | . | . | 2.4 | . | . | . | .
COC(=O)[C@]12C[C@H](CC(=O)NCc3cccc(C(F)(F)F)c3)C(=O)N(CCc3ccc(OC)c(OC)c3)C1=C[C@H](C(C)C)O[C@@H]2C1CC1 | . | . | 1.5 | . | . | . | .
CC(C)(C)NS(=O)(=O)c1cc(C(=O)Nc2sccc2C#N)ccc1Cl | -0.2 | 1.9 | 23.1 | 1.2 | i | 75.2* | 57.0*
CN1CCC(NC(=O)Nc2ccc(Br)cc2)CC1 | -3.2 | 2.1 | 3.7 | -1.5 | 132.8 | 67.2* | 82.6*
CC(C)COc1ccc(CNC(=S)Nc2ccccc2)cc1Cl | -1.6 | 5.2 | 1.9 | -11.5 | 277.5 | 74.3* | 86.0*
O=C(Nc1ccc2c(c1)OCO2)C(c1ccc(Cl)cc1)N1CCC2(CC1)OCCO2 (configuration not stated) | 1.3 | 2.7 | -0.4 | 17.8 | 226.9 | -1.1 | .
O=C(CSc1nc2nc(-c3cccs3)cc(C(F)(F)F)c2c(=O)[nH]1)Nc1c(F)c(F)c(F)c(F)c1F | -5.3 | 19.0 | 13.0 | 6.8 | 654.5 | 55.0* | 70.0*
COC(=O)[C@]12C[C@H](CC(=O)N3CCN(C(=O)C4CC4)CC3)C(=O)N(CCc3ccc(OC)c(OC)c3)C1=C[C@H](C(C)(C)C)O[C@@H]2C | . | . | 2.5 | . | . | . | .
Cc1ccc(F)cc1-c1cc(C(=O)NCc2cc(C(F)(F)F)cc(C(F)(F)F)c2)[nH]n1 | . | 1.8 | -1.2 | . | . | 69.0* | 101.0*
Clc1ccc(COc2cccc(CNCc3ccncc3)c2)cc1 | -1.3 | -0.8 | -5.9 | -1.5 | 234.0 | 67.6* | 84.8*
CCC(=O)Nc1sc2c(c1C#N)CCC2 | 2.6 | 10.1 | 2.7 | -3.2 | 250.6 | 0.7 | .
O=C(Nc1ccc(Cl)c([N+](=O)[O-])c1)ONC1=NCCCCC1 | 1.9 | 1.0 | 4.5 | -0.7 | 196.7 | 81.5* | 90.8*
Fc1ccc(Nc2c3c(nc4ccccc24)CCC3)cc1 | 1.4 | 38.9 | 0.7 | -9.7 | 171.2 | 70.2* | 83.6*
O=C(Nc1ccc(Cl)c(Cl)c1)c1ccc(Cl)c(Cl)c1 | -1.6 | 3.4 | 0.4 | -5.7 | 27.8 | 22.7 | .
O=C(CN1C(=O)S/C(=C\c2ccccn2)C1=O)Nc1ccccc1 | -1.1 | -0.3 | 1.8 | -5.5 | 498.3 | 0.0 | .

Screening results as filed in PubChem BioAssay.
